The values below come from ChEMBL document CHEMBL1909587, “Design, synthesis and biological study of novel pyrido[2,3-d]pyrimidine as anti-proliferative CDK2 inhibitors” (Eur J Med Chem, 2011).

SMILES strings stand for the structures. Bounds are passed on as bounds.

The target of experiment [1] is Epidermal growth factor receptor (Homo sapiens, UniProt P00533). The experiment in a line: Inhibition of human EGFR. In outline:
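Kinase activity measured with the C-terminal human EGFR tyrosine kinase domain; IC50 taken as the inhibitor concentration giving 50% inhibition.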

A short description of experiment [2]: Inhibition of CDK4/cyclin D expressed in baculovirus infected insect Sf21 cells using [gamma-P32]ATP and histone H1 as substrate after 10 mins by radiometric assay. Put shortly: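 20 µL reactions in 50 mM Tris-HCl with 10 µM ATP, 0.2 µCi [γ-32P]ATP, 10 mM MgCl2, 5 mM DTT, 4 µg histone H1 substrate; 10 min with inhibitor, stopped with 30% phosphoric acid. Spotted on P81 paper, washed five times in 10 mM Tris-HCl pH 8.0/0.1 M NaCl, radioactivity imaged; IC50 = concentration giving 50% inhibition.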

A further experiment deals with SNU-638. As to the kind of experiment: Growth inhibition of human SNU638 cells after 2 days by SRB assay. The note with it: SNU-638, 48 h. In kind it is functional. In outline: (§1)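 Cells kept in RPMI 1640 with 10% FBS at 37 °C, 5% CO2; 1000 cells/well plated, compounds added next day at various concentrations for two days. Fixed with 4% formalin, stained with 0.1% sulforhodamine B, dye eluted in 0.1 M Tris/HCl pH 8.0, absorbance at 520 nm. Triplicate, averaged; 0% = treatment-time absorbance, 100% = untreated two-day growth; GI50 = 50% growth inhibition.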

The subject of a further experiment is HCT116 (Homo sapiens). The experiment in a line: Growth inhibition of human HCT116 cells after 2 days by SRB assay. The note with it: HCT116, 48 h. On the technique in general: Sulforhodamine B stains cellular protein and so reports cell mass.
The target of experiment [3] is Cyclin-dependent kinase 2/cyclin A (Homo sapiens, UniProt P24941). The experiment in a line: Inhibition of CDK2/cyclin A expressed in baculovirus infected insect Sf21 cells using [gamma-P32]ATP and histone H1 as substrate after 10 mins by radiometric assay.
The test system of the next experiment is A-431. The experiment in a line: Growth inhibition of human A431 cells after 2 days by SRB assay. The note with it: A-431, 48 h. The format is functional. Put shortly: as §1

Sequence of Epidermal growth factor receptor (P00533 whole entry, the tested form may be a part): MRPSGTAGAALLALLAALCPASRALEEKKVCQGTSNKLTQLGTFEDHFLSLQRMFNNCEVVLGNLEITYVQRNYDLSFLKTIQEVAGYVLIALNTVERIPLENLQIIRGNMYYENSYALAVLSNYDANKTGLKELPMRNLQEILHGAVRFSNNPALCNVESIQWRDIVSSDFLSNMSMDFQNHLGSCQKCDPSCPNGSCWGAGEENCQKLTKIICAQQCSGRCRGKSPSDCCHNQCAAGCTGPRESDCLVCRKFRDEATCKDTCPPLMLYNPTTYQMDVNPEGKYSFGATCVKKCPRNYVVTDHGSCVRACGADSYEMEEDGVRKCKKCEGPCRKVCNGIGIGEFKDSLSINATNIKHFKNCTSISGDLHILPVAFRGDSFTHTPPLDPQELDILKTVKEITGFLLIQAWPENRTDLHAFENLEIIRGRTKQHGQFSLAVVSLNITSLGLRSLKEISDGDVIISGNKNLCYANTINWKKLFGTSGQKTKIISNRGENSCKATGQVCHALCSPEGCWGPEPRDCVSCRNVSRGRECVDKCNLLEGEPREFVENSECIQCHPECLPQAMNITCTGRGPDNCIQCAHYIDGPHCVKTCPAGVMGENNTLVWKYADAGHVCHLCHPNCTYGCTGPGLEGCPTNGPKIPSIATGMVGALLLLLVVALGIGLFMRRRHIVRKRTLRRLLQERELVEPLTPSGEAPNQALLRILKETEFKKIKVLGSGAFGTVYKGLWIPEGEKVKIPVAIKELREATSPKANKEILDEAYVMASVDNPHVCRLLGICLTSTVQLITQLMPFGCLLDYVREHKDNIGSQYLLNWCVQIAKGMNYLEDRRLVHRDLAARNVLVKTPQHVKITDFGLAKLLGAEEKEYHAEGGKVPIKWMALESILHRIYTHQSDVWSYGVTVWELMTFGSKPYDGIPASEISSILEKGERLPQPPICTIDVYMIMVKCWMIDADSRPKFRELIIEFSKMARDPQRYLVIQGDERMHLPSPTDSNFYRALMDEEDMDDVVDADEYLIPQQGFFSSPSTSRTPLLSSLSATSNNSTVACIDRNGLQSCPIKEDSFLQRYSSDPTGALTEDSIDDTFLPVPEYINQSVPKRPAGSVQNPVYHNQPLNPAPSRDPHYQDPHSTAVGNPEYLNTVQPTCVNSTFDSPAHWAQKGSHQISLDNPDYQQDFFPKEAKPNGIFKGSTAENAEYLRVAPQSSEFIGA

What is called IC50 is the midpoint of a concentration-inhibition curve. By GI50 is commonly meant the concentration giving 50% growth inhibition. A high value points to lower sensitivity of the cells. Take `N#Cc1cc2c(N)ncnc2nc1NCCO`: the concentration for half-maximal inhibition (IC50) in experiment [1] was 93.3 µM; in experiment [2], greater than 200 µM; in experiment [3], 29.5 µM. Further, the results for the GI50 in the experiment on SNU-638, with HCT116 (Homo sapiens) and in the experiment on A-431 were 20.8 µM, 4.5 µM and 26.6 µM, respectively.
For `Cc1c(C#N)c(NCCO)nc2ncnc(N)c12`, the IC50 in experiment [1] is greater than 100 µM; in experiment [2] it was 36 µM; in experiment [3], 29.5 µM. In addition, the GI50 was found to be 2.58 µM in the experiment with SNU-638, 4.1 µM in the experiment with HCT116 (Homo sapiens) and 5.06 µM in the experiment with A-431.
In the case of `N#Cc1cc2c(N)ncnc2nc1Nc1ccc(S(N)(=O)=O)cc1`, the IC50 in experiment [1] is greater than 100 µM; in experiment [2], 13 µM; in experiment [3], 0.3 µM. The GI50 in the experiment with SNU-638 is 7.57 µM; with HCT116 (Homo sapiens), 19.3 µM; in the experiment with A-431, 7.8 µM.
As for `Cc1c(C#N)c(Nc2ccc(S(N)(=O)=O)cc2)nc2ncnc(N)c12`, the IC50 in experiment [1] was greater than 100 µM; in experiment [2], 16 µM; in experiment [3], 10 µM. In addition, the GI50 worked out at 6.2 µM with SNU-638, 16.6 µM in the experiment on HCT116 (Homo sapiens) and 2.94 µM in the experiment on A-431.
In the case of `Nc1scc2c1c(NCCO)nc1ncnc(N)c12`, the IC50 is greater than 100 µM in experiment [1], 29 µM in experiment [2] and 0.5 µM in experiment [3]. The GI50 with SNU-638 came out at 18.3 µM; with HCT116 (Homo sapiens), 6.46 µM; in the experiment on A-431 it was 54.3 µM.
Take `Nc1scc2c1c(Nc1ccc(S(N)(=O)=O)cc1)nc1ncnc(N)c12`: the IC50 in experiment [1] is 29.5 µM; in experiment [2] it was greater than 120 µM; in experiment [3] it was 36.3 µM. Besides, the concentration for 50% growth inhibition (GI50) in the experiment with SNU-638 amounted to 2.56 µM; in the experiment with HCT116 (Homo sapiens), 8.89 µM; in the experiment with A-431, 3.94 µM.
Consider `N#Cc1cc2c(N)nc(NCCO)nc2nc1NCCO`, for which the IC50 in experiment [1] was greater than 100 µM; in experiment [2] it was 28 µM; in experiment [3], 6.3 µM. The GI50 with SNU-638 was 7.95 µM; in the experiment on HCT116 (Homo sapiens), 10.9 µM; with A-431 it was 6.25 µM.
Take `Cc1c(C#N)c(NCCO)nc2nc(NCCO)nc(N)c12`: the values for the IC50 in experiment [1], in experiment [2] and in experiment [3] were 47.9 µM, 10 µM and 3.8 µM, respectively. The values for the GI50 in the experiment with SNU-638, in the experiment on HCT116 (Homo sapiens) and in the experiment on A-431 were 18.2 µM, 20.1 µM and 31.9 µM, respectively.
On to `N#Cc1cc2c(N)nc(NCCO)nc2nc1Nc1ccc(S(N)(=O)=O)cc1`, for which the values for the IC50 in experiment [1], in experiment [2] and in experiment [3] were greater than 100 µM, 120 µM and 0.9 µM, respectively. Further, the GI50 in the experiment on SNU-638 was 35.8 µM; in the experiment with HCT116 (Homo sapiens), 48.2 µM; with A-431 it was 36.3 µM.
Turning to `Cc1c(C#N)c(Nc2ccc(S(N)(=O)=O)cc2)nc2nc(NCCO)nc(N)c12`, the IC50 in experiment [1] is greater than 100 µM; in experiment [2], 95 µM; in experiment [3], 3.1 µM. The GI50 is 17.1 µM with SNU-638, 38.2 µM with HCT116 (Homo sapiens) and greater than 100 µM with A-431.
`Nc1scc2c1c(NCCO)nc1nc(NCCO)nc(N)c12`: the IC50 is 66.1 µM in experiment [1], greater than 48 µM in experiment [2] and 0.09 µM in experiment [3]. The GI50 worked out at 2.57 µM in the experiment with SNU-638, 11.4 µM in the experiment on HCT116 (Homo sapiens) and 4.6 µM with A-431.
As to `Nc1scc2c1c(Nc1ccc(S(N)(=O)=O)cc1)nc1nc(NCCO)nc(N)c12`, the figures for the IC50 in experiment [1], in experiment [2] and in experiment [3] were greater than 100 µM, 44 µM and 8.1 µM, respectively. Moreover, the GI50 turned out to be 26.1 µM with SNU-638, 47.7 µM in the experiment with HCT116 (Homo sapiens) and 21.9 µM in the experiment on A-431.
For `COc1cccc2c1C(=O)c1c(O)c3c(c(O)c1C2=O)C[C@@](O)(C(=O)CO)C[C@@H]3O[C@H]1C[C@H](N)[C@H](O)[C@H](C)O1` [DOXORUBICIN], the GI50 in the experiment with HCT116 (Homo sapiens) is 0.13 µM; with A-431, 0.18 µM.
As to `Cn1cnc2c(NCc3ccccc3)nc(NCCO)nc21` [OLOMOUCINE], in experiment [2], the IC50 came out at 45 µM. In addition, the GI50 in the experiment with SNU-638 was determined as 16.6 µM; in the experiment on HCT116 (Homo sapiens), 12.1 µM; in the experiment with A-431, 16.6 µM.
Consider `CC[C@H](CO)Nc1nc(NCc2ccccc2)c2ncn(C(C)C)c2n1` [SELICICLIB], for which, in experiment [2], the IC50 amounted to 15 µM.
